From ChEMBL document CHEMBL1123394, “Systematic synthesis and biological evaluation of alpha- and beta-D-xylofuranosyl nucleosides of the five naturally occurring bases in nucleic acids and related analogues” (J Med Chem, 1986)
In brackets after ≈: the same amount, converted by molar mass.

Assays:
Vero [1] = assay: Antiviral activity was measured against Reo virus-1 in african green monkey kidney (Vero B) cells.; assay type: functional; settings: Chlorocebus sabaeus
How it was run: (§1)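 Inhibition of virus-induced cytopathogenicity scored in cell culture monolayers. Test compounds dissolved in growth medium at 100, 10, or 1 μg/mL or less.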

WI-38 [2] = assay: Antiviral activity was measured against Rhino virus-1A in human diploid (WI-38) cells.; assay type: functional; how it was run: as §1
[3] = Concentration required to reduce RNA synthesis in primary rabbit kidney cells using [3H-5]-Urd incorporation; assay type: functional; settings: Oryctolagus cuniculus, read-out: ID50 (the source's name)
How it was run: (§2)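 Primary rabbit kidney cells with compounds in growth medium at 100, 10, or 1 μg/mL or less. Cell number and incorporation of [3H-methyl]dThd (DNA), [3H-5]Urd (RNA) or [3H2-4,5]leucine (protein) measured. ID50 taken as the dose giving 50% reduction in cell number or in DNA, RNA or protein synthesis.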

Mus musculus [4] = species: Mus musculus; assay: Efficacy expressed as number of surviving mice infected with herpetic encephalitis at dose of 75 mg.kg; assay type: functional
How it was run: (§3)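 Young mice (10 g) were inoculated intracerebrally with 0.03 mL of herpes simplex virus suspension containing ca. 4 CCID50. Compound was given at 75 or 150 mg/kg per day as two daily intraperitoneal injections for 4 days. Read-out was the number of surviving mice.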

HeLa [5] = assay: Concentration required for microscopically detectable alteration of the normal cell morphology in HeLa cells.; assay type: functional; settings: Homo sapiens
How it was run: (§4)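 Host-cell morphology inspected microscopically for detectable alteration, with compounds in growth medium at up to 200 or 400 μg/mL.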

[6] = Antiviral activity was measured against Herpes simplex virus (HSV-1 KOS) in rabbit kidney cells.; assay type: functional; settings: Oryctolagus cuniculus
How it was run: (§5)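 Inhibition of virus-induced cytopathogenicity in cell culture. Compounds were dissolved in growth medium at 100, 10 or 1 μg/mL or less.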

[7] = Concentration required to reduce protein synthesis in primary rabbit kidney cells usingi [3H2-4,5]leucine incorporation; assay type: functional; settings: Oryctolagus cuniculus, read-out: ID50 (the source's name); how it was run: as §2
WI-38 [8] = assay: Concentration required for microscopically detectable alteration of the normal cell morphology in Wi-38 cells.; assay type: functional; settings: Homo sapiens; how it was run: as §4
HeLa [9] = assay: Antiviral activity was measured against Coxsackie virus B4 in HeLa cells.; assay type: functional; settings: Homo sapiens; how it was run: as §5
Vero [10] = assay: Antiviral activity was measured against Sindbis virus in african green monkey kidney (Vero B) cells.; assay type: functional; settings: Chlorocebus sabaeus; how it was run: as §1
[11] = Antiviral activity was measured against Vesicular stomatitis virus in rabbit kidney cells.; assay type: functional; settings: Oryctolagus cuniculus; how it was run: as §5
[12] = Antiviral activity was measured against Vaccinia virus in rabbit kidney cells.; assay type: functional; settings: Oryctolagus cuniculus; how it was run: as §5
Mus musculus [13] = assay: Efficacy expressed as number of surviving mice infected with herpetic encephalitis at dose of 150 mg/kg; T is Toxic; assay type: functional, organism-based; parameters: dose 150 mg/kg
Vero [14] = assay: Antiviral activity was measured against forest virus in african green monkey kidney (Vero B) cells.; assay type: functional; settings: Chlorocebus sabaeus; how it was run: as §1
[15] = Concentration required to reduce DNA synthesis in primary rabbit kidney cells using [3H-Methyl]-dThd incorporation; assay type: functional; settings: Oryctolagus cuniculus, read-out: ID50 (the source's name); how it was run: as §2
[16] = Number of living cells on the proliferation of mouse myeloma cells SP2 was measured at concentration 100 ug/mL at 48 hr.; assay type: functional
How it was run: (§6)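 Mouse myeloma SP2 cells seeded at 123 × 10^3 cells and exposed to compound at 1, 10 or 100 μg/mL in growth medium. Living cells counted at 0, 48 and 96 h alongside untreated controls.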

[17] = Number of living cells on the proliferation of mouse myeloma cells SP2 was measured at concentration 100 ug/mL at 0h.; assay type: functional; how it was run: as §6
[18] = Number of living cells on the proliferation of mouse myeloma cells SP2 was measured at concentration 100 ug/mL at 96 h.; assay type: functional; how it was run: as §6
Vero [19] = assay: Antiviral activity was measured against Parainfluenza virus-3 in african green monkey kidney (Vero B) cells.; assay type: functional; settings: Chlorocebus sabaeus; how it was run: as §1
Mus musculus [20] = assay: Efficacy expressed as number of surviving mice infected with herpetic encephalitis at dose of 0 mg/kg; assay type: functional
[21] = dose required to reduce primary rabbit kidney cell growth; assay type: functional; settings: Oryctolagus cuniculus, read-out: ID50 (the source's name); how it was run: as §2
WI-38 [22] = assay: Antiviral activity was measured against Rhino virus-9 in human diploid (WI-38) cells.; assay type: functional; how it was run: as §1
[23] = Concentration required for microscopically detectable alteration of the normal cell morphology in PRK cells.; assay type: functional; settings: Oryctolagus cuniculus; how it was run: as §4
[24] = Antiviral activity was measured against Herpes simplex virus (HSV-2 G) in rabbit kidney cells.; assay type: functional; settings: Oryctolagus cuniculus; how it was run: as §1
Vero [25] = assay: Antiviral activity was measured against Coxsackie virus B4 in african green monkey kidney (Vero B) cells.; assay type: functional; settings: Chlorocebus sabaeus; how it was run: as §1
Vero [26] = assay: Concentration required for microscopically detectable alteration of the normal cell morphology in Vero B cells.; assay type: functional; settings: Chlorocebus sabaeus; how it was run: as §4
HeLa [27] = assay: Antiviral activity was measured against vesicular stomatitis virus in HeLa cells.; assay type: functional; settings: Homo sapiens; how it was run: as §5
Mus musculus [28] = assay: Toxicity of compound against mice was determined at a concentration of 750 mg/kg; assay type: organism-based; parameters: dose 750 mg/kg; settings: in vivo
How it was run: (§7)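 Swiss mice (20-24 g) received a single intraperitoneal dose of 100-2,000 mg/kg. Compound was suspended in distilled water containing 0.2 g Tween 80 and 0.2 g (carboxymethyl)cellulose per 100 mL. Mice were followed for 14 days for acute toxicity.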

Mus musculus [29] = assay: Toxicity of compound against mice was determined at a concentration of 100 mg/kg; assay type: organism-based; parameters: dose 100 mg/kg; settings: in vivo; how it was run: as §7
Mus musculus [30] = assay: Toxicity of compound against mice was determined at a concentration of 250 mg/kg; assay type: organism-based; parameters: dose 250 mg/kg; settings: in vivo; how it was run: as §7
Mus musculus [31] = assay: Toxicity of compound against mice was determined at a concentration of 2000 mg/kg; assay type: organism-based; parameters: dose 2000 mg/kg; settings: in vivo; how it was run: as §7
Mus musculus [32] = assay: Efficacy expressed as number of surviving mice infected with herpetic encephalitis at dose of 150 mg/kg; assay type: functional; how it was run: as §3
Mus musculus [33] = assay: Toxicity of compound against mice was determined at a concentration of 1200 mg/kg; assay type: organism-based; parameters: dose 1200 mg/kg; settings: in vivo; how it was run: as §7
[34] = Dose required to reduce primary rabbit kidney cell growth; assay type: functional; settings: Oryctolagus cuniculus, read-out: ID50 (the source's name); how it was run: as §2
[35] = Antiviral activity was measured against vesicular stomatitis virus in rabbit kidney cells.; assay type: functional; settings: Oryctolagus cuniculus; how it was run: as §5
[36] = Antiviral activity was measured against vaccinia virus in rabbit kidney cells.; assay type: functional; settings: Oryctolagus cuniculus; how it was run: as §5

| Structure (SMILES) | MCC (Vero [1]) [µg/mL] | MCC (WI-38 [2]) [µg/mL] | IC50 [3] [µg/mL] | Efficacy (Mus musculus [4]) [mg/kg] | MCC (HeLa [5]) [µg/mL] | MCC [6] [µg/mL] | IC50 [7] [µg/mL] | MCC (WI-38 [8]) [µg/mL] | MCC (HeLa [9]) [µg/mL] | MCC (Vero [10]) [µg/mL] | MCC [11] [µg/mL] | MCC (Vero [14]) [µg/mL] | IC50 [15] [µg/mL] | MCC (Vero [19]) [µg/mL] | Efficacy (Mus musculus [20]) [mg/kg] | MCC (WI-38 [22]) [µg/mL] | MCC [23] [µg/mL] | MCC [24] [µg/mL] | MCC (Vero [25]) [µg/mL] | MCC (Vero [26]) [µg/mL] | also measured |
| --- | --- | --- | --- | --- | --- | --- | --- | --- | --- | --- | --- | --- | --- | --- | --- | --- | --- | --- | --- | --- | --- |
| Nc1nc(O)c2ncn([C@@H]3O[C@H](CO)[C@H](O)[C@H]3O)c2n1 | > 400 | > 400 | 61 (≈ 215 µM) | 3 | 400 | 70 | 148 (≈ 523 µM) | > 400 | > 200 | > 400 | > 200 | > 400 | 71 (≈ 251 µM) | > 400 | 0 | > 400 | > 200 | 70 | > 400 | > 400 | MCC [12]: 10 µg/mL; Efficacy (Mus musculus [13]): Toxic; No. of living cells [16]: 0.024; No. of living cells [17]: 0.123; No. of living cells [18]: 0; IC50 [21]: 62 µg/mL (≈ 219 µM) |
| Nc1ncnc2c1ncn2C1O[C@H](CO)[C@H](O)[C@H]1O (stereo not given in full) | > 400 | > 400 |  |  | > 400 | > 400 |  | > 400 | > 400 | > 400 |  | > 400 |  | > 400 |  | > 40 | > 400 | > 400 | > 400 | > 400 |  |
| Nc1ncnc2c1ncn2[C@@H]1O[C@H](CO)[C@@H](O)[C@@H]1O [VIDARABINE] | 150 | > 100 | 15 (≈ 56.1 µM) | 0 | ≥ 200 | 20 | > 200 | ≥ 100 | > 100 | > 100 | 70 | > 100 | 31 (≈ 116 µM) | 150 | 0 | > 100 | ≥ 200 | 10 | > 100 | ≥ 200 | MCC (HeLa [27]): 150 µg/mL; No. of dead mice (Mus musculus [28]): 0; No. of dead mice (Mus musculus [29]): 0; No. of dead mice (Mus musculus [30]): 0; No. of dead mice (Mus musculus [31]): 0; Efficacy (Mus musculus [32]): 0 mg/kg; MCC [12]: 2 µg/mL; IC50 [21]: 27 µg/mL (≈ 101 µM); No. of dead mice (Mus musculus [33]): 0 |
| Nc1ccn([C@@H]2O[C@H](CO)[C@H](O)[C@H]2O)c(=O)n1 | > 100 | > 400 | 60 (≈ 247 µM) | 1 | 200 | 20 |  | 400 | > 100 | > 40 | > 100 | > 200 | 84 (≈ 345 µM) | > 100 | 0 | > 400 | > 200 | 20 | > 100 | > 200 | No. of dead mice (Mus musculus [28]): 0; No. of dead mice (Mus musculus [29]): 0; No. of dead mice (Mus musculus [30]): 0; No. of dead mice (Mus musculus [31]): 1; Efficacy (Mus musculus [32]): 2 mg/kg; MCC [12]: 20 µg/mL; No. of living cells [16]: 0.056; No. of living cells [18]: 0; IC50 [34]: 72 µg/mL (≈ 296 µM); No. of dead mice (Mus musculus [33]): 0 |
| Nc1ncnc2c1ncn2C[C@H](O)CO [(S)-DHPA] | 100 | 150 |  |  | > 400 | > 400 |  | > 400 | > 400 | > 400 |  | > 400 |  | > 400 |  | > 400 | > 400 | > 400 | 100 | > 400 | MCC (HeLa [27]): 70 µg/mL; MCC [35]: 20 µg/mL; MCC [36]: 20 µg/mL |
| Nc1nc2c(ncn2COCCO)c(=O)[nH]1 [ACYCLOVIR] |  |  |  |  |  |  |  |  |  |  |  |  |  |  | 0 |  |  |  |  |  | No. of dead mice (Mus musculus [28]): 1; No. of dead mice (Mus musculus [29]): 0; No. of dead mice (Mus musculus [30]): 0; No. of dead mice (Mus musculus [31]): 7; No. of dead mice (Mus musculus [33]): 7 |
| Nc1ccn([C@@H]2O[C@H](CO)[C@@H](O)[C@@H]2O)c(=O)n1 [CYTARABINE] |  |  | 0.03 (≈ 0.123 µM) |  |  |  | > 200 |  |  |  |  |  | 0.05 (≈ 0.206 µM) |  |  |  |  |  |  |  | IC50 [34]: 0.04 µg/mL (≈ 0.164 µM) |
